A word on the IC50: it is the concentration needed to halve the response being measured. The term Kd denotes the equilibrium constant for the complex coming apart. Read a low Kd as higher affinity.

These results are taken from paper PMC9256809 (Molecular Cancer Therapeutics, 2022).

One series relates to Ba/F3 cells FLT3- ITD. The experiment in a line: Antiproliferative assay in Ba/F3 cells transfected with FLT3 variants. It counts as cell-based, mouse. The note with it: for IC50: Mus musculus, BaF3.
Series [1] concerns Ba/F3 cells FLT3-ITD + F691L. The description is as above. The following applies: Mus musculus, BaF3. The format is cell-based.
For series [2], the system named is relapsed or refractory FLT3-mutated AML. The following applies: FLT3 inhibitor-naïve patients with relapsed or refractory FLT3-mutated AML; cited from earlier work.
The subject of series [3] is Ba/F3 cells FLT3-ITD + D835Y. The experiment in a line: Antiproliferative assay in Ba/F3 cells transfected with FLT3 variants. The following applies: Mus musculus, BaF3. It counts as cell-based.
A further series concerns Ba/F3 cells FLT3 D835Y. Described as above. The format is cell-based. The note with it: Mus musculus, BaF3.
The next series has as its system phosphorylation of FLT3. The experiment in a line: Western blot analysis of kinase inhibition. The format is cell-based. The note with it: Fig. 2B. The procedure, abridged:
(§1)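 Cells were exposed to vehicle DMSO or a concentration range of test compound for 1 or 24 h, then lysed. Blots were probed for total and phosphorylated FLT3 (pY589/591), STAT5 (pY694) and ERK1/2 (pT202/204). Images are representative of 3 biological repeats.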
Background: A western blot detects proteins with antibodies after separation by electrophoresis.

For series [4], the system named is samples from patients with MDS/MPN. The experiment in a line: Ex vivo cell viability assay. The note with it: Homo sapiens, read-out: median IC50. The format is cell-based. The procedure, abridged:
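Freshly isolated patient mononuclear cells (peripheral blood or bone marrow) were plated at 10,000 cells/well. They were given a seven-point, 3-fold dilution series from 10 to 0.0137 µmol/L, made from DMSO stocks, and incubated 3 days. Growth was read by MTS; absorbance was background-subtracted and normalised to untreated wells. IC50 was obtained per sample and the median taken.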

Series [5] concerns primary mononuclear cells from patients with AML. The experiment in a line: Ex vivo cell viability assay. The format is cell-based. The following applies: Homo sapiens, read-out: median IC50, 186 primary samples from patients with AML.
In the next series the target is FLT3 D833Q (TKD) (Homo sapiens, UniProt P36888). The experiment in a line: DiscoverX KINOMEscan competition binding.
Sequence of FLT3 D833Q (TKD) (P36888 610-943, stated change not applied): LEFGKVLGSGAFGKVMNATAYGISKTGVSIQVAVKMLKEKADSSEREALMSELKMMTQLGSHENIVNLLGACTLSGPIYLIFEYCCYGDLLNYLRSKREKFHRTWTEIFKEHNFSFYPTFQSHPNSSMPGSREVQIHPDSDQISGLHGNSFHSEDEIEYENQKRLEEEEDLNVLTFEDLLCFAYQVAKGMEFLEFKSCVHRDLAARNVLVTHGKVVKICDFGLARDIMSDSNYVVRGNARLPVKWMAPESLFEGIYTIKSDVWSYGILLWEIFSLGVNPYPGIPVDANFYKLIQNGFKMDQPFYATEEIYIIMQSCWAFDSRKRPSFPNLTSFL
A further series has as its target FLT3 ITD/F691L (Homo sapiens, UniProt P36888, F691L/ITD). The experiment in a line: DiscoverX KINOMEscan competition binding.
Series [6] in a line: Cardiovascular study in dogs. The format is in vivo.
The test system of a further series is MOLM-13. The experiment in a line: Antiproliferative assay. The note with it: Homo sapiens, MOLM-13, 72 h, read-out: Mean IC50. The format is cell-based. The procedure, abridged: (§2)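 Human AML lines from ATCC or DSMZ, STR-authenticated, mycoplasma-tested every 2 months and grown in source-recommended medium. Cells were exposed in four replicates to increasing concentrations of test compound for 72 h. Proliferation was read with the CellTiter 96 AQueous One (MTS) reagent.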

Series [7] can be described thus: 28-day GLP repeat-dose toxicology study. It counts as in vivo. The following applies: dogs, up to highest dose tested of 600 mg/kg orally.
For the next series, the target named is FLT3– ITD (Homo sapiens, UniProt P36888, ITD). The experiment in a line: DiscoverX KINOMEscan competition binding.
Sequence of FLT3– ITD (P36888 564-993, change not shown): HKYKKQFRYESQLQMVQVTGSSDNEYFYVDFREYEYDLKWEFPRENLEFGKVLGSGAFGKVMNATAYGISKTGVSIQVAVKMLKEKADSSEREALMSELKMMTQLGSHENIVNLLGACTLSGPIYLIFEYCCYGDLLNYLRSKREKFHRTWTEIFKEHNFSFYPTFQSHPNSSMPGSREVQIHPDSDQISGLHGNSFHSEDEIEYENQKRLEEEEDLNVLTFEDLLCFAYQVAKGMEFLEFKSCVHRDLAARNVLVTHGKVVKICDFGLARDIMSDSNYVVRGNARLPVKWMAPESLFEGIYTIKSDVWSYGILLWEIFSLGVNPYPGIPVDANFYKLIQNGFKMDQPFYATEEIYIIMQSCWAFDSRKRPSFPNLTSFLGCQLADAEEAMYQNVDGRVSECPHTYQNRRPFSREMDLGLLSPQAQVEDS
The target in the next series is CYP3A5 (Homo sapiens, UniProt P20815). The experiment in a line: Metabolism studies. It counts as in vitro ADME.
Sequence of CYP3A5 (P20815 whole entry): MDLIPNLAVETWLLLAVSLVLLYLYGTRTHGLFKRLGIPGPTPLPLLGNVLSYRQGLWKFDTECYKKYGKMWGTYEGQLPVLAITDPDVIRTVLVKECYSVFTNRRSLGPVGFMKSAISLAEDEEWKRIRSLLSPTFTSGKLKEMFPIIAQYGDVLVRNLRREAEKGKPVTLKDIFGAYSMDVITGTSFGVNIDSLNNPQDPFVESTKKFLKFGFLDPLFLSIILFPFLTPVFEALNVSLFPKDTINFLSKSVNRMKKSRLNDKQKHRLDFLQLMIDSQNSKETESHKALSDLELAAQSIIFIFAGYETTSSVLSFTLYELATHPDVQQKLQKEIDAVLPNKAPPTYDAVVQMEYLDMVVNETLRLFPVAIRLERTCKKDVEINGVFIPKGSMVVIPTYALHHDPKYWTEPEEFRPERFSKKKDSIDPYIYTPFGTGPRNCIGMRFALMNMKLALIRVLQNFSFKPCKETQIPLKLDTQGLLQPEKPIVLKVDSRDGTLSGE
A further series has as its target FLT3 (Homo sapiens, UniProt P36888). The experiment in a line: Plasma inhibition assay. The note with it: phase I doses yielding plasma concentrations up to 1 μmol/L.
In series [8] the test system is FLT3-mutant AML cell lines and the PDGFR-α mutant EOL-1 cell line. The experiment in a line: Apoptosis by PARP cleavage. It counts as cell-based, human. The following applies: all 3 FLT3-mutant AML cell lines and EOL-1. Put shortly: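 Cells were treated with DMSO vehicle or test compound for 1 or 24 h, then lysed. Apoptosis was assessed by Western blot for PARP cleavage.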

In another series the target is CYP3A4 (Homo sapiens, UniProt P08684). The experiment in a line: Metabolism studies. The format is in vitro ADME.
Sequence of CYP3A4 (P08684 whole entry): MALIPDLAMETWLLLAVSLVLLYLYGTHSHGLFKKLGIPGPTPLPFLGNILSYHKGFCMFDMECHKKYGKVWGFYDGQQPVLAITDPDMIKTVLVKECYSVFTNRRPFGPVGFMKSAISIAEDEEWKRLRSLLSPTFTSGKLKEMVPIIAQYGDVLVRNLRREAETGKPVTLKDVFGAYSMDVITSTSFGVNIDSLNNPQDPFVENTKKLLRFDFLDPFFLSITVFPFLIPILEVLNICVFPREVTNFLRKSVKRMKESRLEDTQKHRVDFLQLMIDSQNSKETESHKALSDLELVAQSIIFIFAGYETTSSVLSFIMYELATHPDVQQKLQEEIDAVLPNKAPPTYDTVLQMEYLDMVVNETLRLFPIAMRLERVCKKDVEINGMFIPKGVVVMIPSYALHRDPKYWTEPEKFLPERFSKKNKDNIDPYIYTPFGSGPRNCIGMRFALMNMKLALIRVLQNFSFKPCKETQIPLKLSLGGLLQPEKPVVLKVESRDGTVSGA
The next series deals with ERBB (Homo sapiens, UniProt P04626). The experiment in a line: RBC enzymatic assay, ATP at Km. It counts as biochemical. The procedure, abridged: (§3)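 Recombinant kinases were assayed with ATP at each kinase's Km, and IC50 values were determined.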
Sequence of ERBB (P04626 23-1255): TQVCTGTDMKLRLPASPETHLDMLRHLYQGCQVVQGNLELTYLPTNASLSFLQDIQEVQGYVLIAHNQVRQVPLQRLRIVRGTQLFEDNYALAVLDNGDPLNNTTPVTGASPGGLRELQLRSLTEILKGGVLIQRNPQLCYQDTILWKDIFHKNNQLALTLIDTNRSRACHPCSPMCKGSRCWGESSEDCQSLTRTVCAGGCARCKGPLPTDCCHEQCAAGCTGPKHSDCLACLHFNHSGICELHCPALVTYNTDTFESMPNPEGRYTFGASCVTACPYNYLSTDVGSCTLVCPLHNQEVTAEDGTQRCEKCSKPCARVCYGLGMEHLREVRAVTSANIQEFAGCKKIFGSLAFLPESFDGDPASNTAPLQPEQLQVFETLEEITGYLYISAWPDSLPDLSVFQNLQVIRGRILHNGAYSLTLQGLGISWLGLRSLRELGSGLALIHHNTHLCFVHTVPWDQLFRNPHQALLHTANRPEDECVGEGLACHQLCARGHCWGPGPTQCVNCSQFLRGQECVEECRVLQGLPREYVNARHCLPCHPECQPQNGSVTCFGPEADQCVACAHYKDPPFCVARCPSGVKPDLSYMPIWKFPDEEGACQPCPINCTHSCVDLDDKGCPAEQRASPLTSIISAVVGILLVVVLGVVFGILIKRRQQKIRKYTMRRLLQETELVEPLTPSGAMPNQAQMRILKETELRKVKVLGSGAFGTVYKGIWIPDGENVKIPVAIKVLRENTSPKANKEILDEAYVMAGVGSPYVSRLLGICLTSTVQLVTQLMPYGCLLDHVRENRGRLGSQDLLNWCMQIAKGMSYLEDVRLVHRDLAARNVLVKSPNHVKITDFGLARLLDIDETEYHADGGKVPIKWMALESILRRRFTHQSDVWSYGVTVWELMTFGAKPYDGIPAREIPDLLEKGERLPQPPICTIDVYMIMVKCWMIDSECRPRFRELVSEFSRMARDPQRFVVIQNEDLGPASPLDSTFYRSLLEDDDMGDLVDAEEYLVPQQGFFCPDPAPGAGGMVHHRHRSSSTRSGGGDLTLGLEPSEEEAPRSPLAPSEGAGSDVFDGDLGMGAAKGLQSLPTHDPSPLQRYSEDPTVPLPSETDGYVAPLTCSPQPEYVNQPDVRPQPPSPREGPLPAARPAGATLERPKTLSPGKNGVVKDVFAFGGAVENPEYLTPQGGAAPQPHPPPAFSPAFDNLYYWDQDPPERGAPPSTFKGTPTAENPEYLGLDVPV
A further series deals with TEC (Homo sapiens, UniProt P42680). The experiment in a line: RBC enzymatic assay, ATP at Km. The format is biochemical. Put shortly: as §3
Sequence of TEC (P42680 whole entry): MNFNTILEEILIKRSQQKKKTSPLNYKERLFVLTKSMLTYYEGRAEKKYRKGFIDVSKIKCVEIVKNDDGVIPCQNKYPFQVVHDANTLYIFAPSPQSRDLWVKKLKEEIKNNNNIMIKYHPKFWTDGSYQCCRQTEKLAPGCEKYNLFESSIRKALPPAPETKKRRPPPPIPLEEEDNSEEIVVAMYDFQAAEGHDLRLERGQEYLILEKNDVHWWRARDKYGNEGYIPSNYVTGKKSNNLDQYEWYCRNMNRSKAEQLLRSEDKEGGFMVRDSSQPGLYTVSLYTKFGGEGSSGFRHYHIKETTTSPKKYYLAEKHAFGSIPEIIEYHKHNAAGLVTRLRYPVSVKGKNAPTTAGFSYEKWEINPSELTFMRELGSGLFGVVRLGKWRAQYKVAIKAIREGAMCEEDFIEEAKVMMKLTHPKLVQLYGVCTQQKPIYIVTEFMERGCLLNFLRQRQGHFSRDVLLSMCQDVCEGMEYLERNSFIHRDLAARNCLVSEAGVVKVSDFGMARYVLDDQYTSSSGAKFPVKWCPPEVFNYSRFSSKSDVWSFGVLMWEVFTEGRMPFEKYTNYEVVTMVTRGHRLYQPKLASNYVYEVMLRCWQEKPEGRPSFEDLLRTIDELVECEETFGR
For a further series, the system named is EOL-1. The experiment in a line: Antiproliferative assay. It counts as cell-based. The note with it: Homo sapiens, EOL1, 72 h, read-out: Mean IC50. Put shortly:
as §2

Series [9] deals with MV4–11 FLT3-ITD xenograft. The experiment in a line: MV4–11 subcutaneous xenograft study. The format is in vivo, BALB/c nu/nu mice.
The test system of another series is THP-1. The experiment in a line: Antiproliferative assay. It counts as cell-based. The following applies: Homo sapiens, THP-1, 72 h, read-out: Mean IC50. Put shortly: as §2
For a further series, the target named is FLT3-ITD (Homo sapiens, UniProt P36888). The experiment in a line: RBC enzymatic assay, ATP at Km. The format is biochemical. The procedure, abridged:
as §3

Series [10] has as its system phosphorylation of ERK1/2. The experiment in a line: Western blot analysis of kinase inhibition. It counts as cell-based. The note with it: Fig. 2B. Put shortly: as §1
Series [11] in a line: Phase I trial tolerability. It counts as in vivo, patients with AML and MDS/MPN. The following applies: doses that yield plasma concentrations up to 1 μmol/L.
The subject of the next series is phosphorylation of STAT5. The experiment in a line: Western blot analysis of kinase inhibition. The format is cell-based. The following applies: Fig. 2B. The procedure, abridged: as §1
A further series has as its system HEL92.1.7. The experiment in a line: Antiproliferative assay. It counts as cell-based. The note with it: Homo sapiens, HEL 92.1.7, 72 h, read-out: Mean IC50. The procedure, abridged: as §2
In series [12] the target is hERG potassium ion channel (Homo sapiens, UniProt Q12809). The experiment in a line: hERG inhibition. In general terms: hERG is a cardiac potassium channel; its block is linked to QT prolongation.

Sequence of FLT3-ITD (P36888 564-993, change not shown): as the sequence (P36888 564-993, change not shown) above
Sequence of FLT3 ITD/F691L (P36888 564-993 F691L): as the sequence (P36888 564-993, change not shown) above, with F128L counted along it
Sequence of FLT3 (P36888 27-993): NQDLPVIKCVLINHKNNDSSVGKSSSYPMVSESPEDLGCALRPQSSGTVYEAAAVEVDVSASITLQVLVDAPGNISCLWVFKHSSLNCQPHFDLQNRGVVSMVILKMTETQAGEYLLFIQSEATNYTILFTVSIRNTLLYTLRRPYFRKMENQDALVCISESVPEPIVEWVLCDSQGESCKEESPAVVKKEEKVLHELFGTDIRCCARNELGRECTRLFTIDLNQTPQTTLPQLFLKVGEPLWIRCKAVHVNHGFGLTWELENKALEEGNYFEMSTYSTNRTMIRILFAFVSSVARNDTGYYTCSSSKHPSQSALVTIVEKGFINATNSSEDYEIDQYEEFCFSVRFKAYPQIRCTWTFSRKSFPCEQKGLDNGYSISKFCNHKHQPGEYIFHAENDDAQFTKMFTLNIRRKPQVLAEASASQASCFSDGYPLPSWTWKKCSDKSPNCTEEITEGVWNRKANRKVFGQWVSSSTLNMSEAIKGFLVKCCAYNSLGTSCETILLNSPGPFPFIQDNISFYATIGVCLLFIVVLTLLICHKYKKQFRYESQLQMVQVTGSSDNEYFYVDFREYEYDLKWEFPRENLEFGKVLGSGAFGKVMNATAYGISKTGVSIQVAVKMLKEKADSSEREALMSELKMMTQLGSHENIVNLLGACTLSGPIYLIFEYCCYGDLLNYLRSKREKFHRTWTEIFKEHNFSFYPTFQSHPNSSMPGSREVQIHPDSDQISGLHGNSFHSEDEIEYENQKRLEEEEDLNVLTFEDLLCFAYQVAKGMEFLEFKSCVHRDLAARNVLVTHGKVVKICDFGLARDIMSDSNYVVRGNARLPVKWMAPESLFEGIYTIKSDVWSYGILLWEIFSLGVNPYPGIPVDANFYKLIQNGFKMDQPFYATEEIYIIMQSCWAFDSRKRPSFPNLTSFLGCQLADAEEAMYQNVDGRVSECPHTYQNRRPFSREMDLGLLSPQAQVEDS

For `CCc1nc(C(N)=O)c(Nc2ccc(N3CCC(N4CCN(C)CC4)CC3)c(OC)c2)nc1NC1CCOCC1` [Gilteritinib, gilteritinib], the IC50 came out at 28 ± 2 nM with Ba/F3 cells FLT3- ITD, 96 ± 6 nM in series [1], 9 ± 5 nM in series [3] and 521 ± 68 nM in the series with Ba/F3 cells FLT3 D835Y. In addition, in series [2], the event-free survival was 2.8 months. In addition, the response rate in series [2] is given as 34%.
With `CC1(COc2ccc3c(c2)ncn3-c2ccc3cccc(N4CCC(N)CC4)c3n2)COC1` [Crenolanib, crenolanib], the IC50 is 38 ± 8 nM in the series with Ba/F3 cells FLT3- ITD, 286 ± 9 nM in series [1], 37 ± 13 nM in series [3] and 831 ± 195 nM in the series on Ba/F3 cells FLT3 D835Y.
`Cc1cnc(-c2ccc(-c3ccc(NC(=O)Nc4c(F)cc(F)cc4F)cc3F)c3c2C(=O)NC3)[nH]1` [luxeptinib, Luxeptinib]: in the series on phosphorylation of FLT3, the “phosphorylation of FLT3” value is recorded as “potently reduces the phosphorylation”. Further, in the series with Ba/F3 cells FLT3- ITD (FLT3-ITD in the Ba/F3 system), the “fold more potent than quizartinib” value is reported as 4 fold. Further, the IC50 in the series with Ba/F3 cells FLT3- ITD was 1 ± 0.2 nM; in series [1] it was 9 ± 1 nM; in series [4] it was under 200 nM; in series [5] it was 94.5 nM; in the series on MOLM-13, 0.395 nM; in [3], 22 ± 9 nM. Also, the 50% inhibitory concentration (IC50) was over 1000 nM on ERBB; 139 nM against TEC; 0.045 nM in the series with EOL-1; 2970 nM in the series on THP-1; 0.8 nM at FLT3-ITD (FLT3-ITD, recombinant kinase with ATP concentration at the Km); 4690 nM in the series on HEL92.1.7. In the series with Ba/F3 cells FLT3 D835Y, this molecule came in with an IC50 of 6 ± 0.4 nM. For the same molecule, the figures for the Kd at FLT3 D833Q (TKD), at FLT3 ITD/F691L and at FLT3– ITD were 6.4 nM, 16 nM and 3.1 nM, respectively. The “effect on QTc or any other parameter of heart function” value in [6] is on record as “no effect”. For the same molecule, the “hematologic, cardiovascular or other organ toxicities” value in [7] is recorded as “No hematologic, cardiovascular or other organ toxicities were observed”. Also, the “involvement of CYP3A5 in metabolism” value on CYP3A5 is given as “involved in the metabolism”. Further, the “inhibition of FLT3 in a plasma inhibition assay” value at FLT3 is “almost complete inhibition”. Also, in series [8], the “concentration inducing apoptosis (PARP cleavage)” value was at most 5 nmol/L. The “involvement of CYP3A4 in metabolism” value on CYP3A4 is “involved in the metabolism”. Further, in series [9] (300 mg/kg twice a day, oral gavage, 28 days), the “mice with tumor growth completely suppressed out to 120 days” value is given as 10 of 11. In addition, the “weight loss or clinically apparent adverse events” value in series [9] (doses up to 300 mg/kg twice a day, mice) was “No weight loss or clinically apparent adverse events”. In addition, in series [9] (lowest dose of 20 mg/kg/day, oral, 28 days), the “Inhibition of tumor growth” value was “apparent”. In addition, the “response of regrown tumors to second 28-day treatment” value in [9] (re-treatment at 300 mg/kg twice a day, 100 and 300 mg/kg groups) is reported as “All tumors that regrew in these two groups responded”. In addition, the “fold lower inhibitory concentration for recombinant FLT-ITD than WT FLT3” value on FLT3-ITD (recombinant kinases) worked out at 10 fold. In addition, the “phosphorylation of downstream ERK1/2” value in series [10] was “reduces the phosphorylation”. Further, in [11], the “tolerability in phase I trial” value is listed as “generally well tolerated”. Further, the “phosphorylation of downstream STAT5” value in the series on phosphorylation of STAT5 was “reduces the phosphorylation”. Also, the “inhibition of hERG potassium ion channel” value in series [12] is on record as “did not inhibit”.
